These results are taken from ChEMBL document CHEMBL2375329, “A diazen-1-ium-1,2-diolate analog of 7-azabenzobicyclo[2.2.1]heptane: synthesis, nitric oxide and nitroxyl release, in vitro hemodynamic, and anti-hypertensive studies” (Bioorg Med Chem Lett, 2013).

Molecules are shown by their SMILES.

Data set [1] relates to Heart. As to the kind of experiment: Ionotropic activity in C57BL/6 mouse heart assessed as heart rate at 100 uM after 20 mins by hemodynamic analysis (reference value: 342 +/- 11 bpm). The data set is classed as functional. Summed up: (§1)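 Isolated C57BL/6 mouse hearts perfused retrogradely (Langendorff) at constant pressure (90 cm H2O) with 95% O2/5% CO2-aerated Krebs-Henseleit buffer at 37 °C. After 20 min stabilization, hearts were perfused with compound at 10 or 100 µM for 20 min. Measured: heart rate, rates of contraction and relaxation, LVDP and coronary flow. Comparison to baseline; mean ± SEM, n = 4.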

The subject of data set [2] is Mus musculus. As to the kind of experiment: Antihypertensive activity in C57 black mouse assessed as mean blood pressure at 13.7 to 60.345 umol/kg, po after 1 hr (reference value: 106 +/- 11 mmHg). The data set is classed as functional.
In data set [3] the test system is Heart. Description: Ionotropic activity in C57BL/6 mouse heart assessed as increase in coronary flow rate at 10 uM after 20 mins by hemodynamic analysis relative to control. The data set is classed as functional. Summed up:
as §1

Data set [4] deals with Mus musculus. Description: Antihypertensive activity in C57 black mouse assessed as systolic blood pressure at 13.7 to 60.345 umol/kg, po after 1 hr (reference value: 126.5 +/- 9.4 mmHg). The data set is classed as functional, Artery.
Data set [5] relates to Mus musculus. As to the kind of experiment: Effect on cardiac hemodynamic parameter in C57 black mouse assessed as heart rate at 13.7 to 60.345 umol/kg, po after 3 hrs (reference value: 439 +/- 73 bpm). The data set is classed as functional.
Data set [6] relates to Heart. As to the kind of experiment: Positive ionotropic activity in C57BL/6 mouse heart assessed as increase in left ventricular developing pressure at 10 uM after 20 mins by hemodynamic analysis relative to control. The data set is classed as functional. An outline of the steps: as §1
Data set [7] can be described thus: Induction of HNO release in phosphate buffer saline after 2 hrs by phosphine-trapping based LC-MS assay relative to control. The data set is classed as physicochemical. Summed up:
(§2)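 Test compound (20 µM final) was incubated in PBS pH 7.4 containing 7.5% DMSO with a phosphine HNO trap (1 mM final) and 4-hydroxybenzophenone internal standard (5.05 µM), in a sealed vial at 37 °C for 2 h or 48 h. The reaction was quenched with H2O2, dried, and redissolved in methanol. HNO-derived amide was quantified by ESI-negative LC-MS against a standard curve. % is of a theoretical 1 mol HNO/mol, mean of triplicates.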

The test system of data set [8] is Mus musculus. As to the kind of experiment: Antihypertensive activity in C57 black mouse assessed as mean blood pressure at 13.7 to 60.345 umol/kg, po after 6 hrs (reference value: 105.7 +/- 9.3 mmHg). The data set is classed as functional.
Data set [9] has as its system Mus musculus. As to the kind of experiment: Antihypertensive activity in C57 black mouse assessed as diastolic blood pressure at 13.7 to 60.345 umol/kg, po after 6 hrs (reference value: 85.3 +/- 11.5 mmHg). The data set is classed as functional, Artery.
The test system of data set [10] is Mus musculus. As to the kind of experiment: Antihypertensive activity in C57 black mouse assessed as systolic blood pressure at 13.7 to 60.345 umol/kg, po after 6 hrs (reference value: 126.2 +/- 7.2 mmHg). The data set is classed as functional, Artery.
The subject of data set [11] is Heart. As to the kind of experiment: Ionotropic activity in C57BL/6 mouse heart assessed as decrease in heart rate at 10 uM after 20 mins by hemodynamic analysis relative to control. The data set is classed as functional. More on the design: scale not given: the % may be the effect or the level left. Summed up:
as §1

A short description of data set [12]: Induction of nitric oxide release in phosphate buffer solution after 2 hrs by Griess method relative to control. The data set is classed as physicochemical. An outline of the steps: (§3)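 Test compound at 5.0 × 10^-2 mM in PBS pH 7.4 at 37 °C for 2 or 4 h. Nitrite formed from NO was quantified by the Griess reaction and expressed as % of a theoretical maximum of 2 mol NO/mol compound; mean of n = 3.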
(In general: Griess reagent forms a coloured azo dye with nitrite.)

Data set [13] can be described thus: Half life of the compound in phosphate buffered saline at 300 uM after 24 hrs at pH 7.4 by diazeniumdiolate chromophore-based UV-Vis spectrophotometric analysis. The data set is classed as physicochemical. An outline of the steps:
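Compound at 300 µM final (added from 6 mM DMSO stock; 5% DMSO final) in pH 7.4 phosphate buffer, stirred at 37 °C for 0-24 h. Spectra scanned at 200-400 nm over time. Decay of the diazeniumdiolate absorbance at 259 nm was fitted as first order by linear regression of ln(At − A∞) versus time, and t1/2 = ln2/k.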

Data set [14] deals with Heart. As to the kind of experiment: Ionotropic activity in C57BL/6 mouse heart assessed as rate of relaxation at 100 uM after 20 mins by hemodynamic analysis (reference value: -3318 +/- 161 cmH2O/ms). The data set is classed as functional. Summed up: as §1
In data set [15] the test system is Mus musculus. Description: Antihypertensive activity in C57 black mouse assessed as mean blood pressure at 13.7 to 60.345 umol/kg, po after 3 hrs (reference value: 97.5 +/- 8.7 mmHg). The data set is classed as functional.
For data set [16], the system named is Mus musculus. As to the kind of experiment: Antihypertensive activity in C57 black mouse assessed as systolic blood pressure at 13.7 to 60.345 umol/kg, po after 3 hrs (reference value: 118.3 +/- 6.1 mmHg). The data set is classed as functional, Artery.
Data set [17] in a line: Ratio of IPA/No half life to compound half life in phosphate buffered saline at pH 7.4. As to conditions: buffer. The data set is classed as physicochemical.
Data set [18] relates to Heart. As to the kind of experiment: Ionotropic activity in C57BL/6 mouse heart assessed as increase in rate of contraction at 10 uM after 20 mins by hemodynamic analysis relative to control. The data set is classed as functional. Summed up: as §1
Data set [19] deals with Heart. As to the kind of experiment: Positive ionotropic activity in C57BL/6 mouse heart assessed as left ventricular developing pressure at 100 uM after 20 mins by hemodynamic analysis (reference value: 169 +/- 2 cmH2O). The data set is classed as functional. An outline of the steps: as §1
Data set [20] has as its system Mus musculus. As to the kind of experiment: Antihypertensive activity in C57 black mouse assessed as diastolic blood pressure at 13.7 to 60.345 umol/kg, po after 1 hr (reference value: 85.5 +/- 12.6 mmHg). The data set is classed as functional, Artery.
Data set [21] has as its system Heart. Description: Ionotropic activity in C57BL/6 mouse heart assessed as coronary flow rate at 100 uM after 20 mins by hemodynamic analysis (reference value: 2.62 +/- 0.1 ml/min). The data set is classed as functional. An outline of the steps:
as §1

A short description of data set [22]: Induction of HNO release in phosphate buffer saline after 48 hrs by phosphine-trapping based LC-MS assay relative to control. The data set is classed as physicochemical. Summed up:
as §2

Data set [23] is described as follows: Induction of nitric oxide release in phosphate buffer solution after 4 hrs by Griess method relative to control. The data set is classed as physicochemical. Summed up: as §3
The test system of data set [24] is Mus musculus. Description: Antihypertensive activity in C57 black mouse assessed as diastolic blood pressure at 13.7 to 60.345 umol/kg, po after 3 hrs (reference value: 77.2 +/- 11.3 mmHg). The data set is classed as functional, Artery.
Data set [25] has as its system Mus musculus. As to the kind of experiment: Effect on cardiac hemodynamic parameter in C57 black mouse assessed as heart rate at 13.7 to 60.345 umol/kg, po after 1 hr (reference value: 449 +/- 40 bpm). The data set is classed as functional.
In data set [26] the test system is Heart. Description: Ionotropic activity in C57BL/6 mouse heart assessed as rate of contraction at 100 uM after 20 mins by hemodynamic analysis (reference value: 4178 +/- 141 cmH2O/ms). The data set is classed as functional. Summed up: as §1
For data set [27], the system named is Mus musculus. As to the kind of experiment: Effect on cardiac hemodynamic parameter in C57 black mouse assessed as heart rate at 13.7 to 60.345 umol/kg, po after 3 hrs (reference value: 448 +/- 72 bpm). The data set is classed as functional.
In data set [28] the test system is Heart. Description: Ionotropic activity in C57BL/6 mouse heart assessed as increase in rate of relaxation at 10 uM after 20 mins by hemodynamic analysis relative to control. The data set is classed as functional. Also noted: scale not given: the % may be the effect or the level left. Summed up: as §1
Data set [29] is described as follows: Induction of HNO release in phosphate buffer saline after 2 to 4 hrs by phosphine-trapping based LC-MS assay relative to control. The data set is classed as physicochemical. An outline of the steps:
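HNO trapping assay. Test compound at 20 µM with phosphine trap at 1 mM and 4-hydroxybenzophenone internal standard at 5.05 µM, in PBS pH 7.4 containing 7.5% DMSO, sealed, 37 °C. Quenched with H2O2, then dried and redissolved in methanol. HNO-derived amide quantified by ESI-negative LC-MS against a standard curve (0.2-10 µg/mL). Result is % of 1 mol HNO/mol compound; mean of triplicates.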

Data set [30] in a line: Induction of nitric oxide release in phosphate buffer solution after 2 to 4 hrs by Griess method relative to control. The data set is classed as physicochemical. An outline of the steps: as §3
Data set [31] can be described thus: Induction of nitric oxide release in phosphate buffer solution after 1.5 hrs by Griess method relative to control. The data set is classed as physicochemical. An outline of the steps: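 Test compound at 5.0×10^-2 mM was incubated in phosphate buffer pH 7.4 at 37 °C for 1.5 h. NO was estimated indirectly as nitrite by the Griess reaction. % nitrite is based on a theoretical maximum of 2 mol NO/mol compound, mean of n = 3.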

One may read the half-life as how long it takes for the measured level to halve. `[Na+].[O-]/N=[N+](/[O-])N1C2CCC1c1ccccc12`: the Activity was 307 bpm with Heart [1]; 82.3 mmHg in the data set on Mus musculus [2]; 53% in the data set on Heart [3]; 105.5 mmHg with Mus musculus [4]; 466 bpm in the data set with Mus musculus [5]; 24% with Heart [6]. The Activity in [7] is 22.3%; in the data set on Mus musculus [8], 101.1 mmHg; in the data set on Mus musculus [9], 87.2 mmHg; with Mus musculus [10], 128.9 mmHg; with Heart [11], 22%; in data set [12], 19%. For the same molecule, the Activity in the data set on Heart [14] was -3945 cmH2O/ms; in the data set on Mus musculus [15], 85.8 mmHg; with Mus musculus [16], 106.5 mmHg; in the data set with Heart [18] it was 30%; in the data set with Heart [19], 213 cmH2O; in the data set on Mus musculus [20] it was 70.6 mmHg. Also, the Activity in the data set with Heart [21] was found to be 3.92 mL/min; in data set [22], 20.2%; in [23], 21.5%; in the data set with Mus musculus [24] it was 75.4 mmHg; in the data set on Mus musculus [25] it was 605 bpm; with Heart [26], 5547 cmH2O/ms. For the same molecule, the Activity was found to be 554 bpm in the data set on Mus musculus [27] and 9% in the data set with Heart [28]. Further, the half-life at 300 µM in [13] came out at 17.8 min. Besides, the Ratio in [17] turned out to be 7.7.

In turn, `CN(c1ccc(C#N)cc1)N(O)N=O` gave a half-life at 300 µM in [13] of 11 min. In data set [29], this molecule came in with an Activity of 100%.

Consider `CN(N=O)c1ccc(C#N)cc1`, for which the Activity in data set [30] is recorded as 100%.

As to `[Na+].[Na+].[O-][N+]([O-])=NO` [ANGELI'S SALT], the Activity amounted to 85.9% in data set [7], 21.3% in data set [12], 85.7% in [22] and 20.8% in data set [23].

On to `CC(C)N[N+]([O-])=N[O-].[Na+]`, for which the Activity in data set [7] is reported as 5.4%; in data set [22], 5.1%; in [31] it was 62%.
